Measured values reported in ChEMBL document CHEMBL1153393, “Discovery of N-(4-methoxyphenyl)-N,2-dimethylquinazolin-4-amine, a potent apoptosis inducer and efficacious anticancer agent with high blood brain barrier penetration” (J Med Chem, 2009).
Calls of active or inactive are those of the source. The calls are words filed in the database; no cut-off is given here.

How the values were obtained:
[1] = system: SNU-398; experiment: Induction of apoptosis in human SNU398 cells assessed as caspase activation after 24 hrs by HTS assay; assay type: functional, cell-based; details: SNU-398, 24 h
Outline: (§1)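 Cell-based caspase HTS assay. Cells plated with various concentrations and incubated 24 h at 37 °C, then given fluorogenic caspase substrate N-(Ac-DEVD)-N'-ethoxycarbonyl-R110. EC50 reported as mean ± SEM of three or more experiments.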

[2] = system: HCT-116; experiment: Induction of apoptosis in human HCT116 cells assessed as caspase activation after 24 hrs by HTS assay; assay type: functional, cell-based; details: HCT-116, 24 h; outline: as §1
[3] = system: T47D; experiment: Induction of apoptosis in human T47D cells assessed as caspase activation after 24 hrs by HTS assay; assay type: functional, cell-based; outline: as §1
[4] = Drug level in rhesus monkey cerebrospinal fluid at 7.5 mg/kg, iv after 24 hrs; assay type: ADME, organism-based, Macaca mulatta; design: dose 7.5 mg/kg, route intravenous; details: in vivo
[5] = Ratio of AUC (0 to infinity) in C57BL/6 mouse brain to AUC (0 to infinity) in C57BL/6 mouse plasma at 2.5 mg/kg, iv; assay type: ADME, organism-based; design: dose 2.5 mg/kg, route intravenous; details: read-out: Ratio AUC
Outline: (§2)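 Mice given a single iv dose of 2.5 mg/kg. Plasma from blood samples and homogenized whole brain collected over time and analyzed by LC-MS/MS. Brain/plasma ratio is taken from the AUCs of the concentration-time curves.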

[6] = Drug level in rhesus monkey cerebrospinal fluid; assay type: ADME, tissue-based, Macaca mulatta; details: in vivo
[7] = system: HCT-116; experiment: Growth inhibition of human HCT116 cells after 48 hrs by celltiter assay; assay type: functional; details: HCT-116, 48 h
Outline: (§3)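 Cells ATCC-sourced, in 96-well format, exposed to serial concentrations for 48 h. Survival quantitated by CellTiter-Glo luminescence. GI50 reported as mean ± SEM of three or more experiments.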

[8] = system: T47D; experiment: Induction of apoptosis in human T47D cells assessed as G2/M DNA content at 5 nM after 24 hrs by using propidium iodide staining by flow cytometry; assay type: functional
Outline: (§4)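 T47D cells treated with 5 nM for 24 or 48 h, then stained with propidium iodide. DNA content analysed by flow cytometry, with cells scored in G1, G2/M and subdiploid (sub-G1) populations against untreated control.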

[9] = system: T47D; experiment: Induction of apoptosis in human T47D cells assessed as S phase DNA content at 5 nM after 48 hrs by using propidium iodide staining by flow cytometry; assay type: functional; outline: as §4
[10] = system: MX1; experiment: Antitumor activity against human MX1 cells xenografted in Crl:Nu/Nu-nuBR mouse assessed as tumor growth inhibition at 10 mg/kg, iv administered once weekly for 3 weeks; assay type: functional, organism-based; design: dose 10 mg/kg
[11] = system: T47D; experiment: Induction of apoptosis in human T47D cells assessed as S phase DNA content at 5 nM after 24 hrs by using propidium iodide staining by flow cytometry; assay type: functional; outline: as §4
[12] = system: MX1; experiment: Antitumor activity against human MX1 cells xenografted in Crl:Nu/Nu-nuBR mouse assessed as tumor growth inhibition at 7.5 mg/kg, iv administered once weekly for 3 weeks; assay type: functional, organism-based; design: dose 7.5 mg/kg
[13] = system: T47D; experiment: Induction of apoptosis in human T47D cells assessed as sub-diploid DNA content at 5 nM after 24 hrs by using propidium iodide staining by flow cytometry; assay type: functional; outline: as §4
[14] = system: T47D; experiment: Induction of apoptosis in human T47D cells assessed as subdiploid DNA content at 5 nM after 48 hrs by using propidium iodide staining by flow cytometry
[15] = system: SNU-398; experiment: Growth inhibition of human SNU398 cells after 48 hrs by celltiter assay; assay type: functional; details: SNU-398, 48 h; outline: as §3
[16] = system: Brain; experiment: AUC (0 to infinity) in C57BL/6 mouse brain at 2.5 mg/kg, iv; assay type: ADME, organism-based; design: time infinity, dose 2.5 mg/kg, route intravenous; details: in vivo; outline: as §2
[17] = system: T47D; experiment: Induction of apoptosis in human T47D cells assessed as G1 phase DNA content at 5 nM after 48 hrs by using propidium iodide staining by flow cytometry; assay type: functional; outline: as §4
[18] = system: T47D; experiment: Induction of apoptosis in human T47D cells assessed as G1 phase DNA content at 5 nM after 24 hrs by using propidium iodide staining by flow cytometry; assay type: functional; outline: as §4
[19] = system: Jurkat; experiment: Induction of apoptosis in human Jurkat cells assessed as sub-diploid DNA content at 10 nM after 18 hrs by flow cytometry; assay type: functional
[20] = system: T47D; experiment: Induction of apoptosis in human T47D cells assessed as sub-diploid DNA content at 5 nM after 48 hrs by using propidium iodide staining by flow cytometry; assay type: functional; outline: as §4
[21] = system: T47D; experiment: Growth inhibition of human T47D cells after 48 hrs by celltiter assay; assay type: functional; outline: as §3
[22] = system: Plasma; experiment: AUC (0 to infinity) in C57BL/6 mouse plasma at 2.5 mg/kg, iv; assay type: ADME, organism-based; design: time infinity, dose 2.5 mg/kg, route intravenous; details: in vivo; outline: as §2
[23] = system: MX1; experiment: Antitumor activity against human MX1 cells xenografted in Crl:Nu/Nu-nuBR mouse assessed as tumor growth inhibition at 5 mg/kg, iv administered once weekly for 3 weeks; assay type: functional, organism-based; design: dose 5 mg/kg
[24] = system: Jurkat; experiment: Induction of apoptosis in human Jurkat cells assessed as sub-diploid DNA content at 10 nM after 18 hrs by flow cytometry in presence of caspase inhibitor MX-1013; assay type: functional

Compound | EC50 [1] [nM] | EC50 [2] [nM] | EC50 [3] [nM] | other results
COc1ccc(N(C)c2nc(C)nc3ccccc23)nc1 | 18 | 44 | 16 | –
COc1ccc(N(C)c2nc(Cl)nc3ccccc23)cc1 | 2 | 2 | 2 | –
Cc1nc(N(C)c2ccc(N(C)C)cc2)c2ccccc2n1 | – | 19 | 16 | –
Cc1nc(N(C)c2ccc(N=[N+]=[N-])cc2)c2ccccc2n1 | 11 | 12 | 11 | –
Cc1nc(N(C)c2ccc(F)cc2)c2ccccc2n1 | 390 | 630 | 420 | –
COc1ccc(N(C)c2nc(CN(C)C)nc3ccccc23)cc1 | 2000 | 2600 | 1800 | –
COc1ccc(S(=O)(=O)Nc2cccnc2Nc2ccc(O)cc2)cc1 [ABT-751] | – | – | – | Drug uptake [4]: 1.1%
COc1ccc(N(C)c2nc(C)nc3ccccc23)cc1OC | 13 | 14 | 10 | –
COc1cnc(N(C)c2nc(C)nc3ccccc23)cn1 | 49 | 75 | 53 | Kp [5]: 1.9
Cc1ccc(NC(=O)c2ccc(CN3CCN(C)CC3)cc2)cc1Nc1nccc(-c2cccnc2)n1 [IMATINIB] | – | – | – | Drug uptake [6]: 5%
CC(=O)Nc1ccc(N(C)c2nc(C)nc3ccccc23)cc1 | 66 | 83 | 59 | Kp [5]: 0.74
COc1ccc(N(C)c2nc(C)nc3ccccc23)cc1F | 2 | 2 | 2 | –
Cc1nc(N(C)c2ccc(OC(F)F)cc2)c2ccccc2n1 | – | 11 | 9 | –
COc1ccc(N(C)c2nc(C)nc3ccccc23)cc1 [VERUBULIN] | 2 | 3 | – | GI50 [7]: 6 nM; Activity [8]: 58%; Activity [9]: 16%; Activity [10]: Active; Activity [11]: 10%; Activity [12]: Active; Activity [13]: 15%; Activity [14]: 34%; GI50 [15]: 3 nM; AUC [16]: 11459 ng/mL; Activity [17]: 14%; Activity [18]: 15%; Activity [19]: 68%; Activity [20]: 34%; GI50 [21]: 6 nM; AUC [22]: 686 ng/mL; Activity [23]: Active; Kp [5]: 16; Activity [24]: 11%
COc1ccc(N(C)c2nc(NC/C=C(\C)CCC=C(C)C)nc3ccccc23)cc1 | 270 | 460 | 290 | –
CCc1ccc(N(C)c2nc(C)nc3ccccc23)cc1 | – | 26 | 31 | –

Compound | EC50 [1] [nM] | EC50 [2] [nM] | EC50 [3] [nM] | other results
COc1ccc(N(C)c2nc(C)nc3ccccc23)c(F)c1 | 4 | 4 | 4 | –
CNc1nc(N(C)c2ccc(OC)cc2)c2ccccc2n1 | 5 | 9 | 8 | –
CSc1ccc(N(C)c2nc(C)nc3ccccc23)cc1 | – | 3 | 3 | –
COc1ccc(N(C)c2nc(N(C)C(C)=O)nc3ccccc23)cc1 | 10 | 9 | 9 | –
COc1ccc(N(C)c2nc(C)nc3ccccc23)cn1 | – | – | – | Kp [5]: 5.8
Cc1nc(N(C)c2ccc(N)cc2)c2ccccc2n1 | 170 | 250 | 180 | Kp [5]: 0.9
Cc1nc(N(C)c2ccc([N+](=O)[O-])cc2)c2ccccc2n1 | 620 | 1300 | 740 | –
COc1ccc(N(C)c2nc(CO)nc3ccccc23)cc1 | 2 | 4 | 2 | –
COc1ccc(N(C)c2nc(CF)nc3ccccc23)cc1 | 1 | 2 | 2 | –
COc1ccc(N(C)c2nc(CCl)nc3ccccc23)cc1 | – | 48 | 48 | –
Cc1nc(N(C)c2ccc(O)cc2)c2ccccc2n1 | – | 130 | 86 | –
COc1ccc(N(C)c2nc(NN)nc3ccccc23)cc1 | 20 | 36 | 23 | –
CCOc1ccc(N(C)c2nc(C)nc3ccccc23)cc1 | 4 | 4 | 4 | –
COc1ccc(N(C)c2nc(N(C)C)nc3ccccc23)cc1 | 33 | 43 | 15 | Kp [5]: 4
Cc1nc(N(C)c2ccc(N(C)C)nc2)c2ccccc2n1 | 20 | 33 | 15 | –
